From ChEMBL document CHEMBL4689842, “EUbOPEN Chemogenomics Library wave 1” (2021)
Values joined by “and” are separate entries in the source; they are usually repeats but may differ in a detail not shown here. Identical values can stand only once.

How the values were obtained:
Assay type in all cases: toxicity, cell-based
Fibroblast [1] = assay: Multiplex assay against human fibroblast; conditions: 10 µM, compound concentration 10 uM
In short: (§1)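 Phenotypes for tubulin, mitochondrial mass and membrane permeability are expressed as per cents of healthy-nucleus cells. Cells were stained live at seeding with Hoechst33342, BioTracker Green Microtubule Cytoskeleton Dye, MitoTracker Red and Annexin V Alexa Fluor 680, then imaged after compound addition on a CQ1 microscope at 37°C and 5% CO2. Machine-learning gating in CellPathfinder separated Hoechst high-intensity objects from normal cells, divided normal cells by nuclear state (healthy, pyknosed, fragmented) and divided pyknosed cells into mitotic or apoptotic.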

HEK-293T [2] = assay: Multiplex assay against HEK293T; conditions: human, 10 µM, compound concentration 10 uM; in short: as §1;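 as to Population Tubulin-Different-Phenotype (%): share of the cells with healthy nuclei that show this phenotype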
U2OS [3] = assay: Multiplex assay against U2OS; conditions: human, 10 µM, compound concentration 10 uM; in short: as §1
HEK-293T [4] = assay: Incucyte cell viability with HEK293T; conditions: human, 10 µM, compound concentration 10 uM; also: filed as whole numbers so only -1 and 0 and 1 occur
Fibroblast [5] = assay: Incucyte cell viability with human fibroblast; conditions: 10 µM, compound concentration 10 uM; also: filed as whole numbers so only -1 and 0 and 1 occur
U2OS [6] = assay: Incucyte cell viability with U2OS; conditions: human, 10 µM, compound concentration 10 uM; also: filed as whole numbers so only -1 and 0 and 1 occur
[7] = 0 h, replicate number 1, timepoint 0 hours
[8] = 0 h, replicate number 2, timepoint 0 hours
[9] = 12 h, replicate number 1, timepoint 12 hours
[10] = 18 h, replicate number 1, timepoint 18 hours
[11] = 24 h, replicate number 1, timepoint 24 hours

## Cn1nc(C(=O)NCc2ccc(C(=O)O)cc2)cc1-c1ccc2[nH]ccc2c1 [BI 4395]
Fibroblast [1]; 12 h, replicate 1
  Population Apoptotic (%): 77% and 69%
  Population Fragmented Nuclei (%): 29% and 28%
  Population Healthy Nuclei (%): 57%
  Population Hoechst High Intensity Objects (%): 12% and 19%
  Population Mitochondria Different-Phenotype (%): 3% and 2%
  Population Mitotic Cells (%): 22% and 30%
  Population Normal (%): 87% and 80%
  Population Pyknosed Nuclei (%): 13% and 14%
  Population Tubulin-Different-Phenotype (%): 9% and 4%
  Total Cell Count: 190 and 199
Fibroblast [1]; 12 h, replicate 2
  Population Apoptotic (%): 42% and 100%
  Population Fragmented Nuclei (%): 43% and 54%
  Population Healthy Nuclei (%): 38% and 39%
  Population Hoechst High Intensity Objects (%): 29% and 49%
  Population Membrane Permeable-Phenotype (%): 26% and 9%
  Population Mitochondria Different-Phenotype (%): 13% and 0%
  Population Normal (%): 70% and 50%
  Total Cell Count: 55 and 104
Fibroblast [1]; 24 h, replicate 1
  Population Apoptotic (%): 71% and 69%
  Population Fragmented Nuclei (%): 29% and 27%
  Population Healthy Nuclei (%): 58% and 57%
  Population Hoechst High Intensity Objects (%): 12% and 17%
  Population Membrane Permeable-Phenotype (%): 9% and 5%
  Population Mitochondria Different-Phenotype (%): 2% and 0%
  Population Mitotic Cells (%): 28% and 30%
  Population Normal (%): 87% and 82%
  Population Pyknosed Nuclei (%): 14%
  Population Tubulin-Different-Phenotype (%): 7% and 4%
  Total Cell Count: 202 and 211
Fibroblast [1]; 24 h, replicate 2
  Population Fragmented Nuclei (%): 75% and 51%
  Population Healthy Nuclei (%): 25% and 37%
  Population Hoechst High Intensity Objects (%): 44% and 38%
  Population Membrane Permeable-Phenotype (%): 15%
  Population Mitochondria Different-Phenotype (%): 15% and 7%
  Population Mitotic Cells (%): 0%
  Population Normal (%): 55% and 61%
  Population Pyknosed Nuclei (%): 0% and 11%
  Population Tubulin-Different-Phenotype (%): 15% and 38%
  Total Cell Count: 94 and 57
HEK-293T [2]; 12 h, replicate 1
  Population Apoptotic (%): 20% and 23%
  Population Fragmented Nuclei (%): 9% and 10%
  Population Healthy Nuclei (%): 78% and 75%
  Population Hoechst High Intensity Objects (%): 9% and 8%
  Population Membrane Permeable-Phenotype (%): 4% and 2%
  Population Mitochondria Different-Phenotype (%): 2% and 7%
  Population Mitotic Cells (%): 79% and 76%
  Population Normal (%): 90% and 91%
  Population Pyknosed Nuclei (%): 12% and 14%
  Population Tubulin-Different-Phenotype (%): 2% and 3%
  Total Cell Count: 895 and 750
HEK-293T [2]; 12 h, replicate 2
  Population Apoptotic (%): 5% and 6%
  Population Healthy Nuclei (%): 84%
  Population Hoechst High Intensity Objects (%): 1%
  Population Membrane Permeable-Phenotype (%): 1%
  Population Mitochondria Different-Phenotype (%): 4%
  Population Mitotic Cells (%): 94% and 93%
  Population Normal (%): 98%
  Population Pyknosed Nuclei (%): 5% and 4%
  Population Tubulin-Different-Phenotype (%): 4%
  Total Cell Count: 1558 and 1918
HEK-293T [2]; 24 h, replicate 1
  Population Apoptotic (%): 15% and 13%
  Population Fragmented Nuclei (%): 11% and 14%
  Population Healthy Nuclei (%): 81% and 80%
  Population Hoechst High Intensity Objects (%): 6% and 4%
  Population Membrane Permeable-Phenotype (%): 9% and 6%
  Population Mitochondria Different-Phenotype (%): 2% and 4%
  Population Mitotic Cells (%): 84% and 86%
  Population Normal (%): 93% and 95%
  Population Pyknosed Nuclei (%): 6% and 5%
  Population Tubulin-Different-Phenotype (%): 3% and 5%
  Total Cell Count: 1152 and 1021
HEK-293T [2]; 24 h, replicate 2
  Population Fragmented Nuclei (%): 26% and 29%
  Population Healthy Nuclei (%): 71% and 68%
  Population Hoechst High Intensity Objects (%): 2% and 3%
  Population Membrane Permeable-Phenotype (%): 4%
  Population Mitochondria Different-Phenotype (%): 1%
  Population Mitotic Cells (%): 98% and 91%
  Population Normal (%): 97% and 96%
  Population Pyknosed Nuclei (%): 2% and 1%
  Total Cell Count: 2665 and 3275
U2OS [3]; 12 h, replicate 1
  Population Apoptotic (%): 42%
  Population Fragmented Nuclei (%): 4%
  Population Healthy Nuclei (%): 87% and 92%
  Population Hoechst High Intensity Objects (%): 2% and 3%
  Population Membrane Permeable-Phenotype (%): 9% and 4%
  Population Mitochondria Different-Phenotype (%): 17%
  Population Mitotic Cells (%): 57%
  Population Normal (%): 97% and 96%
  Population Pyknosed Nuclei (%): 8%
  Population Tubulin-Different-Phenotype (%): 21% and 16%
  Total Cell Count: 177 and 225
U2OS [3]; 12 h, replicate 2
  Population Fragmented Nuclei (%): 9% and 7%
  Population Healthy Nuclei (%): 89%
  Population Hoechst High Intensity Objects (%): 11%
  Population Membrane Permeable-Phenotype (%): 8%
  Population Mitochondria Different-Phenotype (%): 35% and 23%
  Population Mitotic Cells (%): 50% and 100%
  Population Normal (%): 88%
  Population Pyknosed Nuclei (%): 2% and 3%
  Population Tubulin-Different-Phenotype (%): 30%
  Total Cell Count: 84 and 159
U2OS [3]; 24 h, replicate 1
  Population Apoptotic (%): 18% and 33%
  Population Fragmented Nuclei (%): 4% and 1%
  Population Healthy Nuclei (%): 95%
  Population Hoechst High Intensity Objects (%): 1%
  Population Membrane Permeable-Phenotype (%): 6%
  Population Mitochondria Different-Phenotype (%): 18% and 24%
  Population Mitotic Cells (%): 81% and 66%
  Population Normal (%): 98%
  Population Pyknosed Nuclei (%): 6% and 2%
  Population Tubulin-Different-Phenotype (%): 20%
  Total Cell Count: 253 and 307
U2OS [3]; 24 h, replicate 2
  Population Apoptotic (%): 40% and 60%
  Population Fragmented Nuclei (%): 7% and 5%
  Population Healthy Nuclei (%): 87% and 89%
  Population Hoechst High Intensity Objects (%): 7% and 6%
  Population Membrane Permeable-Phenotype (%): 9% and 8%
  Population Mitochondria Different-Phenotype (%): 15% and 40%
  Population Mitotic Cells (%): 60% and 40%
  Population Normal (%): 92% and 93%
  Population Pyknosed Nuclei (%): 5%
  Population Tubulin-Different-Phenotype (%): 34% and 29%
  Total Cell Count: 199 and 102
HEK-293T [4]; [7]
  Growth Rate: 0
HEK-293T [4]; [8]
  Growth Rate: 1
HEK-293T [4]; [9]
  Growth Rate: 0
HEK-293T [4]; [10]
  Growth Rate: 0
HEK-293T [4]; 18 h, replicate number 2, timepoint 18 hours
  Growth Rate: 1
HEK-293T [4]; [11]
  Growth Rate: 0
Fibroblast [5]; [7]
  Growth Rate: 0
Fibroblast [5]; 6 h, replicate number 2, timepoint 6 hours
  Growth Rate: 0
Fibroblast [5]; [9]
  Growth Rate: 1
Fibroblast [5]; [10]
  Growth Rate: 1
Fibroblast [5]; [11]
  Growth Rate: 1
U2OS [6]; [8]
  Growth Rate: 0
U2OS [6]; 6 h, replicate number 1, timepoint 6 hours
  Growth Rate: 1
U2OS [6]; [9]
  Growth Rate: 1
U2OS [6]; [10]
  Growth Rate: 1
U2OS [6]; [11]
  Growth Rate: 1
